Legend:
[1] = molecular target: Human immunodeficiency virus type 1 integrase (Human immunodeficiency virus 1, UniProt Q7ZJM1); assay: Inhibition of HIV1 integrase strand transfer activity
[2] = Aqueous solubility of the compound; type: physicochemical
Summary of the method: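 Aqueous solubility measured at pH 2.3, 6.1, 7.3 and 8.5, in µg/mL.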

[3] = Clearance in Sprague-Dawley rat at 1 mg/kg, iv after 4 hrs; type: ADME, organism-based; conditions: in vivo
Summary of the method: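 Male Sprague-Dawley rats given 1 mpk IV in PEG400/ethanol (90:10); blood sampled at 5 and 30 min and 1, 2 and 4 h post-dose; clearance from plasma profile.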

Sequence of Human immunodeficiency virus type 1 integrase (Q7ZJM1 whole entry): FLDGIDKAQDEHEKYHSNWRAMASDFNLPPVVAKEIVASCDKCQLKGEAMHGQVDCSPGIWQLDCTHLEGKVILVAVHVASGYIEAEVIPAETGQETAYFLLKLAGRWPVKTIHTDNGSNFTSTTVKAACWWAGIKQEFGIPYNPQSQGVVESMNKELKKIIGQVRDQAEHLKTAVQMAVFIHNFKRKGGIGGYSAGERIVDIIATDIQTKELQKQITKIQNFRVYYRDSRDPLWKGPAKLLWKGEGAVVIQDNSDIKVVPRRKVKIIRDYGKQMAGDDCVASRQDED

IC50 [1] [nM] | solubility [2] [µg/mL] | clearance [3] [mL/min/kg] | Compound
11 | ≤ 5 |  | O=C(NCc1ccc(F)cc1S(=O)(=O)N1CCOCC1)c1nc2n(c(=O)c1O)CCCC21CCCC1
4 | ≤ 5 | 46 | CS(=O)(=O)c1cc(F)ccc1CNC(=O)c1nc2n(c(=O)c1O)CCCC21CCCC1
3 |  | 11 | Cc1cc(CNC(=O)c2nc3n(c(=O)c2O)CCOC3(C)C)ccc1F
2 | ≤ 5 | 17 | Cc1cc(CNC(=O)c2nc3n(c(=O)c2O)CCCC32CCCC2)ccc1F
